ChEMBL document CHEMBL1155448, “(3-Phenylsulfonylcycloalkano[e and d]pyrazolo[1,5-a]pyrimidin-2-yl)amines: potent and selective antagonists of the serotonin 5-HT6 receptor” (J Med Chem, 2010)

How the values were obtained:
[1] = target: T1, 5-hydroxytryptamine receptor 6 (Homo sapiens, UniProt P50406); test: Antagonist activity at human 5HT6 receptor expressed in HEK293 cells assessed as inhibition of serotonin-induced cAMP release; type: functional, cell-based
In short: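 Tetracycline-induced T-Rex 5-HT6 HEK cells in HBSS with 1 mM MgCl₂, 1 mM CaCl₂, 5 mM HEPES pH 7.4, 100 μM IBMX; compounds 15 min (0.1% DMSO final), then serotonin 10 nM final for 30 min at room temp. cAMP by LANCE TR-FRET. Ki from concentration-dependent inhibition; geometric mean of three to four independent experiments, each curve in duplicate.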

[2] = target: 5-hydroxytryptamine receptor 2B (Homo sapiens, UniProt P41595); test: Antagonist activity at human 5HT2B receptor expressed in HEK293 cells assessed as inhibition of alpha-Me-serotonin-induced intracellular calcium mobilization by spectrophotometry; type: functional, cell-based
In short: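 Tetracycline-induced T-Rex 5-HT2B HEK cells, Fura-2AM loaded (4 μM, 30 min, room temp, dark), suspended at (3-4) × 10⁶ cells/mL, diluted into HEPES-buffered saline with 1.8 mM CaCl₂ in stirred cuvette. Compound added after 20-30 s baseline, then serotonin challenge; Fura-2 ratio 340/380 nm excitation, 510 nm emission. Ki from concentration-dependent inhibition; geometric mean of three to four experiments, duplicate curves.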

[3] = target: T1, 5-hydroxytryptamine receptor 6; test: Antagonist activity at 5HT6 receptor; type: functional
In short: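 Human 5-HT6R expressed in HEK293 cells (T-Rex, tetracycline-induced a day before). Compounds preincubated 15 min in HBSS with 1 mM MgCl2, 1 mM CaCl2, 5 mM HEPES pH 7.4, 100 μM IBMX, 0.1% DMSO final. Serotonin then added to 10 nM final, 30 min at room temperature. cAMP measured by LANCE TR-FRET. Ki from concentration-dependent inhibition, geometric mean of 3-4 experiments, duplicate curves.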

[4] = target: T1, 5-hydroxytryptamine receptor 6; test: Displacement of [3H]lysergic acid diethylamide from human recombinant 5HT6 receptor expressed in human HeLa cells; type: cell-based
In short: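 Ki from concentration-dependent displacement of [3H]lysergic acid diethylamide in a contracted radioligand binding assay; each curve measured in duplicate.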

[5] = target: T2, hERG (KCNH2) (Homo sapiens, UniProt Q12809); test: Inhibition of human ERG expressed in […] cells at 90 uM after 3 to 8 mins by voltage clamp assay; type: cell-based; conditions: […] cells that express human ERG
In short: (§1)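 Automated whole-cell voltage clamp at 25 °C on HEK cells stably expressing human hERG; K-based intracellular (pH 7.2), Na-based extracellular (pH 7.4) solutions. 2 s pulses to +20 mV, 15 s interpulse; compound until steady current (3-8 min), washout, 10 μM cisapride control. Percent of vehicle tail current; triplicate, mean ± SEM at highest concentration.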

[6] = target: T2, hERG (KCNH2); test: Inhibition of human ERG expressed in […] cells at 3 uM after 3 to 8 mins by voltage clamp assay; type: cell-based; conditions: HEK297 cells that express human ERG; in short: as §1
[7] = target: T2, hERG (KCNH2); test: Inhibition of human ERG expressed in […] cells at 10 uM after 3 to 8 mins by voltage clamp assay; type: cell-based; conditions: HEK297 cells that express human ERG; in short: as §1

T2 sequence (Q12809 whole entry): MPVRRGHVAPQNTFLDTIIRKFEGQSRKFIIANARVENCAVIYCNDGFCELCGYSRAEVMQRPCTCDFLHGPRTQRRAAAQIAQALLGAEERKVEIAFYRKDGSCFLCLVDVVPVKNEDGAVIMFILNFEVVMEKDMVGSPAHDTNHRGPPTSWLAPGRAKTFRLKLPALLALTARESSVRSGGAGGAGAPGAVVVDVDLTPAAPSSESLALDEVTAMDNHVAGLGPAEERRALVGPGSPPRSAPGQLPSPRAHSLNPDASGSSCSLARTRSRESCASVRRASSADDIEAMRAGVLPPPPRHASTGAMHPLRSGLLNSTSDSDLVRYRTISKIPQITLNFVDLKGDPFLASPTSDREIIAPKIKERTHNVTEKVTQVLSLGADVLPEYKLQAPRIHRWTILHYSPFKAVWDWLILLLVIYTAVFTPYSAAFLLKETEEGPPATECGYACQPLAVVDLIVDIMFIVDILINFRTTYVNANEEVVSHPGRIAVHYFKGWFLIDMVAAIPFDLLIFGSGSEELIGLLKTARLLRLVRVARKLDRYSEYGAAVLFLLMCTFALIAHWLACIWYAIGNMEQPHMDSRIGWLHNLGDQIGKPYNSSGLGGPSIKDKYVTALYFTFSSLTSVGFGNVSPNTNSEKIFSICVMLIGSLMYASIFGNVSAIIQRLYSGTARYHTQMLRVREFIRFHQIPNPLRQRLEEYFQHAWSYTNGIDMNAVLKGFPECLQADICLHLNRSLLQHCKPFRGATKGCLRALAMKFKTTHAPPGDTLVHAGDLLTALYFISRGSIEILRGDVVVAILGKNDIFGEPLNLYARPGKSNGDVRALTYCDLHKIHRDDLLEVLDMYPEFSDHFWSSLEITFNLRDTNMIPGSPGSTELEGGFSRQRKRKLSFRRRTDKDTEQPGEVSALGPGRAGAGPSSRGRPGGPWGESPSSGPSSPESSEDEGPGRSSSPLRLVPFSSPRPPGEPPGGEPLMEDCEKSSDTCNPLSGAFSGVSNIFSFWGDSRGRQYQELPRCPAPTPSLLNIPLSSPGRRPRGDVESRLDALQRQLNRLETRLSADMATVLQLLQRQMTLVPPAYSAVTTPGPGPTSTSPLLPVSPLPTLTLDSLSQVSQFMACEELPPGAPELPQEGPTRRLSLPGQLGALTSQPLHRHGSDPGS
Sequence of 5-hydroxytryptamine receptor 2B (P41595 whole entry): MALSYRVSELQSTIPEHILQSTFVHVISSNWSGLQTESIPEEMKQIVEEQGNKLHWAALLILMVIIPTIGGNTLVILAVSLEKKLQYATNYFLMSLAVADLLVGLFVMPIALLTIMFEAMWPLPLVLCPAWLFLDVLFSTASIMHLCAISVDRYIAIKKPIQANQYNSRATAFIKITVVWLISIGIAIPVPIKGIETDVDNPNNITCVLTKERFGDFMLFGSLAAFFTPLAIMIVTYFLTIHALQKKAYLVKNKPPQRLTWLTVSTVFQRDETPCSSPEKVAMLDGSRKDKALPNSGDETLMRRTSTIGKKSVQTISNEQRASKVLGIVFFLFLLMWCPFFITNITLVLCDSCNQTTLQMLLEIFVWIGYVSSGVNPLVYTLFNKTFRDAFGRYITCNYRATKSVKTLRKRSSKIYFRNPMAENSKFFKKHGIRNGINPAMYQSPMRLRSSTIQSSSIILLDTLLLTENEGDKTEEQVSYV
T1 sequence (P50406 whole entry): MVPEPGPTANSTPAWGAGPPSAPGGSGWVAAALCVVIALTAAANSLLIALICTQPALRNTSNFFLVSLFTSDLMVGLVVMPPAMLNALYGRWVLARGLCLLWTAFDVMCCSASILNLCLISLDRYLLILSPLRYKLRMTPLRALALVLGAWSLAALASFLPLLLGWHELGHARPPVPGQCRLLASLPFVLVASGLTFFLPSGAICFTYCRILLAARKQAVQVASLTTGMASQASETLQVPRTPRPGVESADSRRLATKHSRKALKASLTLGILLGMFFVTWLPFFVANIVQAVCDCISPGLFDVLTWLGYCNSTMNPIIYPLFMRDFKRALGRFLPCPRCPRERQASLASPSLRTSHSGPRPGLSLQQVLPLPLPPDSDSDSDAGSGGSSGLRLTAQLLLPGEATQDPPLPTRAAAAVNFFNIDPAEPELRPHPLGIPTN

| SMILES | Ki [1] [nM] | Ki [2] [nM] | further results |
| --- | --- | --- | --- |
| CN(C)c1nn2c3c(cnc2c1S(=O)(=O)c1ccccc1)CCC3 | 28.8 | – | – |
| CNc1nn2cc3c(nc2c1S(=O)(=O)c1ccccc1)CCCC3 | 0.542 | 169 | – |
| CSc1nn2c3c(c(C)nc2c1S(=O)(=O)c1ccccc1)CCCC3 | – | – | IC50 [3]: 6 nM |
| Cc1nc2c(S(=O)(=O)c3ccccc3)c(N3CCNCC3)nn2c2c1CCC2 | 869 | – | – |
| Cc1nc2c(S(=O)(=O)c3ccccc3)c(N(C)C)nn2c2c1CCC2 | 25.5 | – | – |
| CNc1nn2c3c(cnc2c1S(=O)(=O)c1ccccc1)CCC3 | 0.375 | 464 | Ki [4]: 0.088 nM; inhibition at 90 µM [5]: 29.5% |
| CNc1nn2c3c(c(C)nc2c1S(=O)(=O)c1ccccc1)CCC3 | 0.413 | 188 | inhibition at 3 µM [6]: 4.3% |
| CNc1nn2c(C)c3c(nc2c1S(=O)(=O)c1ccccc1)CCCC3 | – | – | inhibition at 3 µM [6]: 12.5% |
| CNc1nn2c3c(c(C)nc2c1S(=O)(=O)c1ccccc1)CCCC3 | – | – | inhibition at 10 µM [7]: 52.4% |
| Cc1nc2c(S(=O)(=O)c3ccccc3)c(N3CCNCC3)nn2c2c1CCCC2 | 1760 | – | – |
| CNc1nn2c3c(cnc2c1S(=O)(=O)c1ccccc1)CCCC3 | 0.259 | 153 | – |
